For assay [1], the target named is T1, Prostaglandin G/H synthase 1 (Homo sapiens, UniProt P23219). Nature of the assay: Inhibition of COX1-mediated PGE2 production in human platelets assessed as residual activity by measuring formation of 12-HHT from arachidonic acid preincubated at 10 uM for 5 mins measured after 5 mins by RP-HPLC analysis relative to control. A digest of the protocol:
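Washed human platelets, 10⁸/mL in PBS pH 7.4 with 1 mM CaCl2: 5 min compound preincubation at room temperature, then 1 min at 37 °C. Arachidonic acid 5 μM added; 5 min at 37 °C. 12-HHT extracted and measured by RP-HPLC.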

Assay [2] addresses T2, Polyunsaturated fatty acid 5-lipoxygenase (Homo sapiens) (UniProt P09917).
T2 sequence (whole entry): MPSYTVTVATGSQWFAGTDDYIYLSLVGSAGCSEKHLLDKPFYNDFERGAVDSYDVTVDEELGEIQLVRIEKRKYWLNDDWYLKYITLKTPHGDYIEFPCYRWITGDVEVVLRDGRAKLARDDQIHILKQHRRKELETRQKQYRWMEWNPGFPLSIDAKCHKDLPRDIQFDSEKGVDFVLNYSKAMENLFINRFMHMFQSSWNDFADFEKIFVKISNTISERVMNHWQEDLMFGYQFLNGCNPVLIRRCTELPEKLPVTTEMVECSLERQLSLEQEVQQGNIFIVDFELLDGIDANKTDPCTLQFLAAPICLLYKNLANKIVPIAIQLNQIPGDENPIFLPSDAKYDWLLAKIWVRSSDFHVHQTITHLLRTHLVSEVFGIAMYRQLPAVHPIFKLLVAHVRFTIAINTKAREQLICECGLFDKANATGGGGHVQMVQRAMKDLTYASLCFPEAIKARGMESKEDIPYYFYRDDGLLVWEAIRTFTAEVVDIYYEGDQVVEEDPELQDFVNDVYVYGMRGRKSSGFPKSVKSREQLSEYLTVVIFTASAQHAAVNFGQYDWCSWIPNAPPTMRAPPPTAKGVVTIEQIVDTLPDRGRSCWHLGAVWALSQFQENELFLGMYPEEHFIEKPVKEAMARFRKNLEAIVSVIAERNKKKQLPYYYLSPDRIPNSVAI
Nature of the assay: Ratio of curcumin IC50 to compound IC50 for 5-LO-mediated 5,12-DiHETE formation in LPS-stimulated human monocytes preincubated for 15 mins before arachidonic acid substrate addition measured after 30 mins by UPLC-MS/MS analysis. Format: cell-based.

For assay [3], the target named is T3, Prostaglandin E synthase (Homo sapiens, UniProt O14684).
T3 sequence (O14684 whole entry): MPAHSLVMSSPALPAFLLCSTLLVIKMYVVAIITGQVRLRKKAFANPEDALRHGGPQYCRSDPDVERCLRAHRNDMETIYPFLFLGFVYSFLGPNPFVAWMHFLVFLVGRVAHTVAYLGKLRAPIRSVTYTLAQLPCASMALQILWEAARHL
Nature of the assay: Inhibition of mPGES1-mediated PGE2 production in microsomes of IL-1beta stimulated human A549 cells preincubated for 15 mins by RP-HPLC analysis. It counts as cell-based. The method, boiled down: (§1)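 mPGES-1 source: microsomes of A549 cells treated 48 h with IL-1β 2 ng/mL, at 25−50 μg protein/mL in 0.1 M potassium phosphate pH 7.4 with 2.5 mM glutathione. Compound preincubation 15 min at 4 °C; PGH2 (20 μM final) for 1 min; FeCl2/citric acid stop with 11β-PGE2 internal standard. PGE2 by RP-HPLC.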

Assay [4] has as its target T2, Polyunsaturated fatty acid 5-lipoxygenase (Homo sapiens). Nature of the assay: Ratio of curcumin IC50 to compound IC50 for 5-LO-mediated LTB4 formation in LPS-stimulated human monocytes preincubated for 15 mins before arachidonic acid substrate addition measured after 30 mins by UPLC-MS/MS analysis. It counts as cell-based.
Assay [5] shares this target. Nature of the assay: Ratio of curcumin IC50 to compound IC50 for 5-LO-mediated 5-HETE formation in LPS-stimulated human monocytes preincubated for 15 mins before arachidonic acid substrate addition measured after 30 mins by UPLC-MS/MS analysis. Format: cell-based.
In assay [6] the target is T4, Prostaglandin G/H synthase 1 (Ovis aries) (UniProt P05979).
T4 sequence (whole entry): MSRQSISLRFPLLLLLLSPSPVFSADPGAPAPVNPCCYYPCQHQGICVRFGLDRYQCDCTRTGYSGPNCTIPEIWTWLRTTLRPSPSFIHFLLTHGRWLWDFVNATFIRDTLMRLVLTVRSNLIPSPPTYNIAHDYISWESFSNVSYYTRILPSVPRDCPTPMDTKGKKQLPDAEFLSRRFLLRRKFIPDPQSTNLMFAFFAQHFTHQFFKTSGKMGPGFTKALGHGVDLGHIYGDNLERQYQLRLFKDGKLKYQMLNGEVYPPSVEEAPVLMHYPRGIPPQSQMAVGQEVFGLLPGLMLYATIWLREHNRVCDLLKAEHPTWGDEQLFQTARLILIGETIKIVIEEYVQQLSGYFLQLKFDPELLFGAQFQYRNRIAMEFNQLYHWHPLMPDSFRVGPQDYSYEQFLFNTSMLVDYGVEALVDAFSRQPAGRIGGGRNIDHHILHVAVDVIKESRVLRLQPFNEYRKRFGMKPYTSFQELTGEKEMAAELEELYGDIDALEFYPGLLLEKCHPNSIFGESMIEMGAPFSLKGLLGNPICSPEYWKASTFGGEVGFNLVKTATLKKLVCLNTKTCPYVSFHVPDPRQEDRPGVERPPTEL
Nature of the assay: Inhibition of purified ovine COX-1 assessed as residual activity by measuring formation of 12-HHT from arachidonic acid preincubated at 10 uM for 5 mins before substrate addition measured after 5 mins by HPLC analysis relative to control. A digest of the protocol: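 Purified ovine COX-1 (50 units) in 100 mM Tris pH 8 with 5 mM glutathione, 5 μM hemoglobin and 100 μM EDTA. Preincubated 5 min at 4 °C then 1 min at 37 °C. 5 μM arachidonic acid added; 12-HHT extracted after 5 min and measured by HPLC. Residual activity at 10 μM, three independent experiments.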

Assay [7] addresses T5, Prostaglandin E synthase (Homo sapiens) (UniProt O14684).
T5 sequence (whole entry): T3 sequence (O14684 whole entry)
Nature of the assay: Inhibition of mPGES1-mediated PGE2 production in microsomes of IL-1beta stimulated human A549 cells assessed as residual activity preincubated at 10 uM for 15 mins by RP-HPLC analysis relative to control. Format: cell-based. A digest of the protocol:
as §1

The target of assay [8] is T1, Prostaglandin G/H synthase 1. Nature of the assay: Inhibition of COX1-mediated PGD2 formation in LPS-stimulated human monocytes preincubated for 15 mins before arachidonic acid substrate addition measured after 30 mins by UPLC-MS/MS analysis. It counts as cell-based.
Assay [9] has the same target. Nature of the assay: Inhibition of COX1-mediated PGF2alpha formation in LPS-stimulated human monocytes preincubated for 15 mins before arachidonic acid substrate addition measured after 30 mins by UPLC-MS/MS analysis. Format: cell-based.
Assay [10] concerns the target T2, Polyunsaturated fatty acid 5-lipoxygenase (Homo sapiens). Nature of the assay: Inhibition of 5-LO in human neutrophils using arachidonic acid as substrate assessed as residual activity preincubated at 10 uM for 15 mins measured after 10 mins by HPLC analysis relative to control. A digest of the protocol: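 Fresh human neutrophils, 1 × 10⁷/mL in PBS pH 7.4 with 1 mM CaCl2 and 1 mg/mL glucose, preincubated 15 min at 37 °C. Stimulated with 2.5 μM A23187 plus 20 μM arachidonic acid for 10 min at 37 °C; methanol stop. LTB4, its all-trans isomers and 5-H(P)ETE by HPLC.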

Active and inactive are the calls of the source. No cut-off for these calls is given here. A value given as a limit tells only on which side of the number the result lay.

T1 sequence (P23219 whole entry): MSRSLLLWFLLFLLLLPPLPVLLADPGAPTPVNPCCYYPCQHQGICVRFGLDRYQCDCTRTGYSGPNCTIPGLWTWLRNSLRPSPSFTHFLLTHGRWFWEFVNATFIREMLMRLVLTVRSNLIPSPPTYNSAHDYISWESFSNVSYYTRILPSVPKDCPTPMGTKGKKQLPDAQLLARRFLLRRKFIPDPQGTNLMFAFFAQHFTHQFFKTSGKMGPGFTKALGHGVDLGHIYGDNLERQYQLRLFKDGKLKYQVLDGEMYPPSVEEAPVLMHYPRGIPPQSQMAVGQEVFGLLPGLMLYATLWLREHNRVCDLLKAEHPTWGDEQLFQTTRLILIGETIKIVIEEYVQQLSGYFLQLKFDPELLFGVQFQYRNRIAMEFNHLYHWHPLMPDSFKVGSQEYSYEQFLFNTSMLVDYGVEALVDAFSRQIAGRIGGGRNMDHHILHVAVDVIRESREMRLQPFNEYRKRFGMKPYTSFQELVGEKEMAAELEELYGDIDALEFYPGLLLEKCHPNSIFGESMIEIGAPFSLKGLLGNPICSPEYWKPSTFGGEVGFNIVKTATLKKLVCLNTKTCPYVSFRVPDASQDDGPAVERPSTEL

As for `COc1cc(/C=C/C(=O)/C=C/c2cc(CC=C(C)C)c(O)c(OC)c2)cc(CC=C(C)C)c1O`, in [1], the inhibition entry is “inactive”. For the same molecule, the Ratio IC50 in assay [2], in [4] and in [5] was 2 each time. The IC50 in assay [3] (read-out: IC50) was 1.5 µM.
Regarding `COc1cc(/C=C/c2cc(-c3ccc(O)c(OC)c3)[nH]n2)ccc1O`, the inhibition entry in assay [1] and in assay [6] was “inactive” throughout. The Ratio IC50 in assay [2], in [4] and in assay [5] was 2 each time. In [7], the Activity was found to be 62.2%. In addition, the inhibition entry in [8] and in assay [9] was “Active” in each case.
`COc1cc(/C=C/c2cc(/C=C/c3cc(CC=C(C)C)c(O)c(OC)c3)[nH]n2)cc(CC=C(C)C)c1O`: the inhibition result in [1] and in assay [6] was “inactive” each time. Also, the Activity in assay [7] was found to be 68%. Besides, the IC50 in [8] and in assay [9] was over 10 µM each time.
On to `COc1cc(/C=C/C(=O)CC(=O)c2ccc(O)c(OC)c2)ccc1O`, for which the inhibition entry in assay [1] and in assay [6] was “inactive” throughout. Further, in assay [7], the Activity was determined as 72.6%.
`COc1cc(/C=C/C(=O)CC(=O)/C=C/c2cc(CC=C(C)C)c(O)c(OC)c2)cc(CC=C(C)C)c1O`: the inhibition result in assay [1] is “inactive”. Moreover, the results for the Activity in assay [10] and in [7] were 74.3% and 59.6%, respectively.
With `COc1cc(/C=C/c2cc(/C=C/c3ccc(O)c(OC)c3)[nH]n2)ccc1O` [CURCUMIN PYRAZOLE], the inhibition result in assay [6] was “inactive”. The Ratio IC50 in assay [2], in assay [4] and in assay [5] was 2 each time. In [7], the Activity worked out at 54.8%. The inhibition result in assay [8] and in assay [9] was “Active” throughout.
Take `COc1cc(/C=C/C(=O)/C=C/c2ccc(O)c(OC)c2)ccc1O`: the inhibition entry in assay [1] and in assay [6] was “inactive” each time. For the same molecule, in [3] (a549), the IC50 result was “Not Active”.
`COc1cc(/C=C/C(=O)CC(=O)/C=C/c2ccc(O)c(OC)c2)ccc1O` [CURCUMIN]: the inhibition entry in assay [6] is “inactive”. In addition, the IC50 in assay [3] (read-out: IC50) stood at 0.6 µM. Also, the inhibition result in [8] and in assay [9] was “Active” each time.
On to `COc1cc(CCC(=O)CC(=O)CCc2ccc(O)c(OC)c2)ccc1O` [TETRAHYDROCURCUMIN], for which the inhibition entry in [1] and in [6] was “inactive” in each case. Besides, the Activity in assay [10] came out at 70.1%. Moreover, the IC50 result in assay [3] (a549) was “Not Active”.

A word on the IC50: it is the concentration that inhibits the measured activity by half.
